Experimental data gathered from unrelated publications.
Protocols differ between the studies behind these lines.
Target: Dual specificity protein kinase CLK3 (CLK3, Homo sapiens, UniProt P49761)

SMILES	effect on	action	method	concentration	measurement	result
C=CC(=O)N1CCC[C@@H](n2nc(-c3ccc(Oc4ccccc4)cc3)c3c(N)ncnc32)C1	enzyme activity	inhibitor		1 µM	inhibition	23%
C1=C/COCc2cc(ccc2OCCN2CCCC2)Nc2nccc(n2)-c2cccc(c2)COC/1	binding			0.1 µM	remaining binding	100%
C=CC(=O)N1CCC([C@@H]2CCNc3c(C(N)=O)c(-c4ccc(Oc5ccccc5)cc4)nn32)CC1	enzyme activity	inhibitor		1 µM	inhibition	16%
Cc1cc(O)c(-c2ccc([C@@H](C)CN(C)C)cc2)c2c1[nH]c(=O)c1sccc12	enzyme activity	inhibitor		0.1 µM	inhibition	-13.2%
CN1CCN(C(=O)c2ccc(NC(=O)Nc3ccc(N(C)c4ccnc(Nc5ccc(CS(C)(=O)=O)cc5)n4)cc3)cc2)CC1	binding			1 µM	remaining binding	95%
CCCCC(=O)Nc1ccc(-c2ccc3ncn(CCC)c(=O)c3c2)cn1	binding		competition with immobilised ligand	0.5 µM	remaining binding	78%
CC(C)S(=O)(=O)c1ccc2nccc(Nc3ccc4sc(C5CCCC5)nc4c3)c2c1	enzyme activity	inhibitor		1 µM	activity vs control	110%
C[C@H]1CC[C@H](n2c3cnccc3c3cnc(Nc4ccc5c(n4)CCN(C(=O)CO)C5)nc32)CC1	cell-free assay			1 µM	remaining signal	100%
